From ChEMBL document CHEMBL3286121, “Synthesis of 5-methyl phenanthridium derivatives: a new class of human DOPA decarboxylase inhibitors” (Bioorg Med Chem Lett, 2014) come the findings set out here.

pIC50: −log10 of the molar value.

One test concerns the target T1, Aromatic-L-amino-acid decarboxylase (Homo sapiens, UniProt P20711).
T1 sequence (P20711 whole entry): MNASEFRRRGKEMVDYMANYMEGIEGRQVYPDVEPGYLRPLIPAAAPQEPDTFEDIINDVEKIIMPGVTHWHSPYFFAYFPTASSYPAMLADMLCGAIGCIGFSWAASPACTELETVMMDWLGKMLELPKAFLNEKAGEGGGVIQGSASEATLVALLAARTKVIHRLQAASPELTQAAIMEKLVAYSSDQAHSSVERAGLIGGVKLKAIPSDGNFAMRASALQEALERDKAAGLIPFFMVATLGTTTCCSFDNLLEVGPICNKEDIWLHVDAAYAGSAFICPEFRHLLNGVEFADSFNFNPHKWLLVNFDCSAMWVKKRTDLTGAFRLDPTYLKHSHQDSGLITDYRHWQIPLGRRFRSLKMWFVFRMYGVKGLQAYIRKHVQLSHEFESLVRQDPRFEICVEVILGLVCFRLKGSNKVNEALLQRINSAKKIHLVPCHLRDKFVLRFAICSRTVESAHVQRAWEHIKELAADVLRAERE
Put plainly: Inhibition of recombinant human DOPA decarboxylase assessed as inhibition of dopamine production after 30 mins by HPLC method.
Conditions: not given; call rule not given here
Summed up:
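Recombinant human enzyme reacted with L-DOPA (1 mM final) and PLP cofactor in pH 6.8 buffer, enzyme […] final, with or without compound, 37 °C for 30 min; stopped by heating at 100 °C for 2 min. Dopamine formed quantified by HPLC, 0.2% formic acid/methanol 9:1 eluent, UV 280 nm. IC50 from dose-response curves, 6 concentrations, each in duplicate.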
On to `COc1ccc2cc3[n+](cc2c1OC)CCc1cc2c(cc1-3)OCO2` [BERBERINE], for which the IC50 entry is listed as “Not Active”.
With `CN1Cc2c(ccc3c2OCO3)-c2ccc3cc4c(cc3c21)OCO4` [DIHYDROSANGUINARINE], the IC50 entry is reported as “Not Active”.

The same test, now with this note: read-out: IC50.
As to `COc1cc2c[n+](C)c3ccc(Cl)cc3c2cc1OC`, the negative logarithm of the IC50 (pIC50) is 2.86.
The same measure, in the same setting: as for `COc1ccc2c(c[n+](C)c3c4cc5c(cc4ccc23)OCO5)c1OC` [CHELERYTHRINE], the figure is 2.89.
Turning to `COc1ccc2c(c1)c1cc(OC)c(OC)cc1c[n+]2C`, the pIC50 was 2.93.
`COc1cc2c[n+](C)c3c4cc5c(cc4ccc3c2cc1OC)OCO5` [NITIDINE]: the negative-log IC50 (pIC50) is 2.87.
As for `COc1ccc2c(c1)c[n+](C)c1ccc(OC)cc21`, the pIC50 is 3.72.
For `COc1cc2c[n+](C)c3ccc(C)cc3c2cc1OC`, the negative logarithm of the IC50 (pIC50) is 2.83.
On to `COc1ccc2c(c1)c[n+](C)c1ccccc21`, for which the pIC50 was 3.02.
Still for that read-out and setting: as for `COc1ccc2c(c1)c[n+](C)c1ccc(C)cc21`, the figure is 3.22; as for `COc1ccc2c(c1)c[n+](C)c1ccc(O)cc21`, 3.92.
Still for that read-out and setting: as for `C[n+]1cc2c3c(ccc2c2ccc4cc5c(cc4c21)OCO5)OCO3` [SANGUINARIUM CHLORIDE], the figure is 3.70.
With `C[n+]1cc2ccccc2c2ccccc21`, the pIC50 was 3.40.
As for `COc1cc2c[n+](C)c3ccccc3c2cc1OC`, the negative logarithm of the IC50 (pIC50) is 2.46.
On to `COc1ccc2c(c1)c[n+](C)c1ccc(Cl)cc21`, for which the pIC50 was 3.03.
`COc1cc2c[n+](C)c3ccc(F)cc3c2cc1OC`: the pIC50 is 2.57.
As to `COc1ccc2c(c1)c[n+](C)c1ccc(F)cc21`, the negative-log IC50 (pIC50) was 3.24.
